Results on eleven compounds are retold here after ChEMBL document CHEMBL4364271, “Unveiling the Importance of Amide Protons in CSP:ComD Interactions in Streptococcus pneumoniae” (ACS Med Chem Lett, 2019).

In series [1] the test system is Streptococcus pneumoniae D39. The experiment in a line: Agonist activity at ComD1 receptor in Streptococcus pneumoniae D39 harboring pcomX/lacZ reporter gene at 10 uM incubated for 30 mins by ONPG based beta-galactosidase assay relative to native CSP1. Put shortly:
(§1)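 Single-dose screen of synthetic peptide at 10 μM in wild-type reporter strains (D39 for ComD1, TIGR4 for ComD2) producing their own CSP and carrying lacZ under the comX promoter. β-gal activity in Miller units normalized to native CSP (CSP1 or CSP2, 100%); DMSO 0%. Triplicates over three separate trials.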

The test system of series [2] is Streptococcus pneumoniae TIGR4. Kind of series: Agonist activity at ComD2 receptor in Streptococcus pneumoniae TIGR4 harboring pcomX/lacZ reporter gene at 10 uM incubated for 30 mins by ONPG based beta-galactosidase assay relative to native CSP2. Put shortly: as §1
Series [3] relates to Streptococcus pneumoniae D39. Kind of series: Antagonist activity at ComD1 receptor in Streptococcus pneumoniae D39 harboring pcomX/lacZ reporter gene assessed as inhibiton of CSP1-stimulated maximum signal at 10 uM preincubated for 30 mins followed by 50 nM CSP1 addition by ONPG based beta-galactosidase assay relative to native CSP1. The essentials: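 Inhibition screen: peptides at 10 μM against CSP1 50 nM (D39, ComD1) or CSP2 250 nM (TIGR4, ComD2), in comX-lacZ reporter strains. β-gal Miller units normalized to CSP alone (100%) and DMSO (0%). Triplicates over three separate trials.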

Series [4] in a line: Agonist activity at ComD2 receptor in Streptococcus pneumoniae TIGR4 harboring pcomX/lacZ reporter gene incubated for 30 mins by ONPG based beta-galactosidase assay. Put shortly: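 Dose-response in wild-type lacZ reporter strains (comX promoter; D39 for ComD1, TIGR4 for ComD2) producing native CSP. Peptides tested over a range of concentrations. β-gal read-out (Miller units) normalized to native CSP. EC50 reported with 95% confidence interval.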

Series [5] is described as follows: Solubility of the compound in ammonium carbonate solution at pH 8. It is filed as physicochemical. Particulars: buffer.

Each structure is given as a SMILES string. pEC50: −log10 of the molar value. Activity calls are given as the source filed them. The rule behind the calls is not given here. Non-standard residues stand in square brackets, D forms with d. Residues, ends and D or L forms follow the SMILES beside them. NMeR = CN[C@@H](CCCNC(=N)N)C(=O)O; NMeF = CN[C@@H](Cc1ccccc1)C(=O)O; NMeI = CC[C@H](C)[C@H](NC)C(=O)O; NMeD = CN[C@@H](CC(=O)O)C(=O)O; NMeL = CN[C@@H](CC(C)C)C(=O)O; NMeS = CN[C@@H](CO)C(=O)O A value given as a limit tells only on which side of the number the result lay.

`CC[C@H](C)[C@H](NC(=O)[C@H](CCCNC(=N)N)NC(=O)[C@H](CCSC)NC(=O)[C@@H](N)CCC(=O)O)C(=O)N[C@@H](CO)C(=O)N[C@@H](CCCNC(=N)N)C(=O)N[C@H](C(=O)N[C@H](C(=O)N[C@@H](CC(C)C)C(=O)N(C)[C@@H](CC(=O)O)C(=O)N[C@@H](Cc1ccccc1)C(=O)N[C@@H](CC(C)C)C(=O)N[C@@H](Cc1ccccc1)C(=O)O)[C@@H](C)CC)[C@@H](C)CC` (H-EMRISRIIL[NMeD]FLF-OH): the result in series [1] was inactive. Further, in series [2], the Activity was over 75%. For the same compound, in series [3], the inhibition entry was “inactive”. In series [4], this compound showed a negative-log EC50 (pEC50) of 6.47. In series [5], the solubility entry was “Insoluble”.
For the compound `CC[C@H](C)[C@H](NC(=O)[C@H](CCCNC(=N)N)NC(=O)[C@H](CCSC)NC(=O)[C@@H](N)CCC(=O)O)C(=O)N[C@@H](CO)C(=O)N[C@@H](CCCNC(=N)N)C(=O)N[C@H](C(=O)N[C@H](C(=O)N[C@@H](CC(C)C)C(=O)N[C@@H](CC(=O)O)C(=O)N[C@@H](Cc1ccccc1)C(=O)N(C)[C@@H](CC(C)C)C(=O)N[C@@H](Cc1ccccc1)C(=O)O)[C@@H](C)CC)[C@@H](C)CC` (H-EMRISRIILDF[NMeL]F-OH), the outcome in series [1] and in series [2] was inactive. The inhibition result in series [3] is “inactive”. Also, in series [5], the solubility result was “Insoluble”.
Turning to `CC[C@H](C)[C@H](NC(=O)[C@H](CCCNC(=N)N)NC(=O)[C@H](CCSC)NC(=O)[C@@H](N)CCC(=O)O)C(=O)N[C@@H](CO)C(=O)N[C@@H](CCCNC(=N)N)C(=O)N[C@H](C(=O)N(C)[C@H](C(=O)N[C@@H](CC(C)C)C(=O)N[C@@H](CC(=O)O)C(=O)N[C@@H](Cc1ccccc1)C(=O)N[C@@H](CC(C)C)C(=O)N[C@@H](Cc1ccccc1)C(=O)O)[C@@H](C)CC)[C@@H](C)CC` (H-EMRISRI[NMeI]LDFLF-OH), the result in series [1] and in series [2] was inactive. The inhibition entry in series [3] was “inactive”. In series [5], the solubility result is “Insoluble”.
Consider `CC[C@H](C)[C@H](NC(=O)[C@H](CCCNC(=N)N)NC(=O)[C@H](CCSC)NC(=O)[C@@H](N)CCC(=O)O)C(=O)N[C@@H](CO)C(=O)N[C@@H](CCCNC(=N)N)C(=O)N[C@H](C(=O)N[C@H](C(=O)N(C)[C@@H](CC(C)C)C(=O)N[C@@H](CC(=O)O)C(=O)N[C@@H](Cc1ccccc1)C(=O)N[C@@H](CC(C)C)C(=O)N[C@@H](Cc1ccccc1)C(=O)O)[C@@H](C)CC)[C@@H](C)CC` (H-EMRISRII[NMeL]DFLF-OH), for which the outcome in series [1] and in series [2] was inactive. The inhibition entry in series [3] was “inactive”. Moreover, the solubility result in series [5] is given as “Insoluble”.
With `CC[C@H](C)[C@H](NC(=O)[C@H](CCCNC(=N)N)NC(=O)[C@H](CCSC)NC(=O)[C@@H](N)CCC(=O)O)C(=O)N[C@@H](CO)C(=O)N(C)[C@@H](CCCNC(=N)N)C(=O)N[C@H](C(=O)N[C@H](C(=O)N[C@@H](CC(C)C)C(=O)N[C@@H](CC(=O)O)C(=O)N[C@@H](Cc1ccccc1)C(=O)N[C@@H](CC(C)C)C(=O)N[C@@H](Cc1ccccc1)C(=O)O)[C@@H](C)CC)[C@@H](C)CC` (H-EMRIS[NMeR]IILDFLF-OH), in series [1], the result was inactive. Besides, the Activity in series [2] is over 75%. The inhibition result in series [3] is “inactive”. Further, the negative logarithm of the EC50 (pEC50) in series [4] was 6.25. In series [5], the solubility result is given as “Insoluble”.
Turning to `CC[C@H](C)[C@H](NC(=O)[C@H](CCCNC(=N)N)NC(=O)[C@H](CCSC)NC(=O)[C@@H](N)CCC(=O)O)C(=O)N[C@@H](CO)C(=O)N[C@@H](CCCNC(=N)N)C(=O)N[C@H](C(=O)N[C@H](C(=O)N[C@@H](CC(C)C)C(=O)N[C@@H](CC(=O)O)C(=O)N(C)[C@@H](Cc1ccccc1)C(=O)N[C@@H](CC(C)C)C(=O)N[C@@H](Cc1ccccc1)C(=O)O)[C@@H](C)CC)[C@@H](C)CC` (H-EMRISRIILD[NMeF]LF-OH), the outcome in series [1] and in series [2] was inactive. The inhibition result in series [3] was “inactive”. For the same compound, the solubility entry in series [5] is listed as “Insoluble”.
Consider `CC[C@H](C)[C@H](NC(=O)[C@H](CCCNC(=N)N)NC(=O)[C@H](CO)N(C)C(=O)[C@@H](NC(=O)[C@H](CCCNC(=N)N)NC(=O)[C@H](CCSC)NC(=O)[C@@H](N)CCC(=O)O)[C@@H](C)CC)C(=O)N[C@H](C(=O)N[C@@H](CC(C)C)C(=O)N[C@@H](CC(=O)O)C(=O)N[C@@H](Cc1ccccc1)C(=O)N[C@@H](CC(C)C)C(=O)N[C@@H](Cc1ccccc1)C(=O)O)[C@@H](C)CC` (H-EMRI[NMeS]RIILDFLF-OH), for which the result in series [1] was inactive. This compound had an Activity in series [2] of over 75%. For the same compound, the inhibition entry in series [3] was “inactive”. In series [4], the pEC50 is 6.26. Further, in series [5], the solubility result is given as “Insoluble”.
Regarding `CC[C@H](C)[C@H](NC(=O)[C@H](CCCNC(=N)N)NC(=O)[C@H](CO)NC(=O)[C@H]([C@@H](C)CC)N(C)C(=O)[C@H](CCCNC(=N)N)NC(=O)[C@H](CCSC)NC(=O)[C@@H](N)CCC(=O)O)C(=O)N[C@H](C(=O)N[C@@H](CC(C)C)C(=O)N[C@@H](CC(=O)O)C(=O)N[C@@H](Cc1ccccc1)C(=O)N[C@@H](CC(C)C)C(=O)N[C@@H](Cc1ccccc1)C(=O)O)[C@@H](C)CC` (H-EMR[NMeI]SRIILDFLF-OH), the result in series [1] was inactive. For the same compound, in series [2], the Activity is over 75%. Moreover, the inhibition result in series [3] was “inactive”. The compound further gave a negative logarithm of the EC50 (pEC50) in series [4] of under 6.00. Further, the solubility result in series [5] is “Insoluble”.
For the compound `CC[C@H](C)[C@H](NC(=O)[C@H](CCCNC(=N)N)NC(=O)[C@H](CCSC)NC(=O)[C@@H](N)CCC(=O)O)C(=O)N[C@@H](CO)C(=O)N[C@@H](CCCNC(=N)N)C(=O)N(C)[C@H](C(=O)N[C@H](C(=O)N[C@@H](CC(C)C)C(=O)N[C@@H](CC(=O)O)C(=O)N[C@@H](Cc1ccccc1)C(=O)N[C@@H](CC(C)C)C(=O)N[C@@H](Cc1ccccc1)C(=O)O)[C@@H](C)CC)[C@@H](C)CC` (H-EMRISR[NMeI]ILDFLF-OH), the outcome in series [1] was inactive. Moreover, the Activity in series [2] was over 75%. Moreover, the inhibition entry in series [3] is “inactive”. In addition, the pEC50 in series [4] was under 6.00. The solubility entry in series [5] was “Insoluble”.
Consider `CC[C@H](C)[C@H](NC(=O)[C@H](CCCNC(=N)N)NC(=O)[C@H](CCSC)NC(=O)[C@@H](N)CCC(=O)O)C(=O)N[C@@H](CO)C(=O)N[C@@H](CCCNC(=N)N)C(=O)N[C@H](C(=O)N[C@H](C(=O)N[C@@H](CC(C)C)C(=O)N[C@@H](CC(=O)O)C(=O)N[C@@H](Cc1ccccc1)C(=O)N[C@@H](CC(C)C)C(=O)N(C)[C@@H](Cc1ccccc1)C(=O)O)[C@@H](C)CC)[C@@H](C)CC` (H-EMRISRIILDFL[NMeF]-OH), for which, in series [1], the outcome was inactive. Moreover, the Activity in series [2] is over 75%. Further, in series [3], the inhibition entry is “inactive”. Also, in series [4], the pEC50 was 7.57. Moreover, the solubility entry in series [5] was “Insoluble”.
Turning to `CC[C@H](C)[C@H](NC(=O)[C@H](CCCNC(=N)N)NC(=O)[C@H](CO)NC(=O)[C@@H](NC(=O)[C@H](CCCNC(=N)N)N(C)C(=O)[C@H](CCSC)NC(=O)[C@@H](N)CCC(=O)O)[C@@H](C)CC)C(=O)N[C@H](C(=O)N[C@@H](CC(C)C)C(=O)N[C@@H](CC(=O)O)C(=O)N[C@@H](Cc1ccccc1)C(=O)N[C@@H](CC(C)C)C(=O)N[C@@H](Cc1ccccc1)C(=O)O)[C@@H](C)CC` (H-EM[NMeR]ISRIILDFLF-OH), the result in series [1] and in series [2] was inactive. In addition, in series [3], the inhibition entry is “inactive”. For the same compound, the solubility entry in series [5] is recorded as “Insoluble”.
